In the library only some 0.44% were active in any assay of this set; here they are far more common.
S100A4 MyoIIA: S100A4-myosin IIA interaction inhibition; P26447; inhibition, % at 10.7 µM; AID 652163; S100A4/TAMRA-MyoIIA peptide fluorescence polarization; 0.14% of 360,000 active;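 active means mean inhibition of at least 70% across replicates, with every replicate also reaching that level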
Target sequence (P26447 whole entry, looked up): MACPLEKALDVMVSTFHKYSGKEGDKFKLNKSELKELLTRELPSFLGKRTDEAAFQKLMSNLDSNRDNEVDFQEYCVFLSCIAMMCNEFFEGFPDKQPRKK
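System – human S100A4 monomer protein, biochemical binding assay · Buffer or medium – Calcium-containing HEPES buffer, pH 7.2 · Timing – 5 min between mix addition and reading · Also added – TAMRA-labelled myosin IIA heavy-chain peptide probe, 5 nM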
ERp5 inh: inhibitors of human ERp5; Q15084; ERp5 insulin aggregation, absorbance 650 nm, 90 min; inhibition, % at 9.99 µM; 0.05% of 350,000 active;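 active means mean replicate inhibition above about 25%, with every replicate also reaching it, limit read from the data, passing the limit was not always enough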
Target sequence (Q15084 whole entry, looked up): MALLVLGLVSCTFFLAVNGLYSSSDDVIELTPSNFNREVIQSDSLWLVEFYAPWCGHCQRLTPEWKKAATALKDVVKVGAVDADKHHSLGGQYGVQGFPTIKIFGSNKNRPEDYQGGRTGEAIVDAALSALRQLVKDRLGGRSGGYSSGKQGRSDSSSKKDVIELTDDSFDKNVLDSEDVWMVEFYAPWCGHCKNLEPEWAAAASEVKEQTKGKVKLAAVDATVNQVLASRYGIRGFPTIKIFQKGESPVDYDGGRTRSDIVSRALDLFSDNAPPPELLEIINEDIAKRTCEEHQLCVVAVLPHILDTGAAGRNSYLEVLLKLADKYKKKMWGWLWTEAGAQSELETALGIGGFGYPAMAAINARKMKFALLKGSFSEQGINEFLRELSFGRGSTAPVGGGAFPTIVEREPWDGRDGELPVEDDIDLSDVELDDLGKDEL
PDI inh: blocks human protein disulfide isomerase activity. P07237. PDI insulin aggregation turbidity, A650, 90 min. inhibition, % at 10 µM. 0.052% of 350,000 active;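 active means mean inhibition across replicates of 30% or more, whatever share of single replicates reach that level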
PglD DTNB: PglD (C. jejuni) enzyme inhibition; AID 602405; 0.098% of 360,000 active; purified PglD enzyme, DTNB colorimetric CoA detection; inhibition, % at 12.5 µM; in the data active means inhibition above about 16%, passing the limit was not always enough
RAD54 inh: RAD54 (human) branch migration inhibition; Q92698; RAD54 Holliday junction branch migration, FAM/BHQ fluorescence; inhibition, % at 10.4 µM; 0.14% of 360,000 active; AID 602329;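 active means mean normalized replicate activity at least 40 and at least half of replicates scoring 40 or more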;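 further: 0% = median of neutral control wells and 100% = median of positive control wells; inhibitors cause a drop in the FAM fluorescence signal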
FN deposit inh: fibronectin deposition inhibition; AID 743247; AH1F fibroblasts, Alexa488-fibronectin deposition fluorescence, overnight; inhibition, % at 12.6 µM; 0.086% of 350,000 active;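 active means mean inhibition across replicates of 30% or more, regardless of how many single replicates reach that level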;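 further: positive control wells lacked labelled fibronectin entirely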
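Material: AH1F fibroblast monolayer depositing Alexa488-labelled fibronectin into matrix | Input: 10000 AH1F cells/well | Medium: DMEM plus 2% serum, read in PBS | Reagent: Alexa488-fibronectin, 24 nM final in well | Compound dosing: One dose per compound, pinned | Schedule: 1 h adhesion, overnight exposure | Measured by: Fluorescence at 485 nm excitation, 525 nm emission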
* hit, by the source's call; . = not tested or not shown; + = active, no number.

SMILES | S100A4 MyoIIA | ERp5 inh | PDI inh | PglD DTNB | RAD54 inh | FN deposit inh
CC(=O)N[C@@H]1CC[C@H](CC(=O)NCc2ccc(Cl)cc2)O[C@@H]1CO | 6.5 | 7.0 | . | 2.1 | -0.8 | .
CCOC(=O)C1CCCN(C2CC(=O)N(c3ccc(N4C(=O)CC(N5CCCC(C(=O)OCC)C5)C4=O)cc3)C2=O)C1 (stereo unspecified) | . | . | 5.0 | -16.3 | -18.2 | 6.8
CCCC(=O)Nc1ccc2c(c1)C(=O)N(C)C[C@H](OC)[C@@H](C)CN(Cc1cncnc1)[C@@H](C)CO2 | 5.3 | 6.4 | . | 0.3 | -1.1 | -3.6
CC(C)(C)c1cc(NC(=O)c2ccco2)no1 | -8.3 | 27.7* | 7.5 | 4.4 | -1.6 | .
CCN(C[C@H]1[C@H](c2ccccc2)[C@H](CO)N1C(C)=O)C(=O)c1ccccn1 | 103.5* | -2.4 | . | 0.5 | -7.5 | -3.8
CN1c2ccc(C3=CCCCC3)cc2[C@@H]2[C@@H](CCN2C(=O)C2CC2)[C@H]1CO | 117.8* | -0.8 | . | . | . | -0.8
Cc1cc(NCCCN2CCOCC2)n2c(nc3ccccc32)c1C#N | . | . | -11.6 | 3.7 | 53.3* | 8.5
C[C@@H]1CN([C@@H](C)CO)C(=O)c2cc(NS(=O)(=O)c3ccccc3)ccc2O[C@H]1CN(C)C(=O)Nc1ccc2c(c1)OCO2 | 5.3 | 57.9* | . | 2.1 | -18.5 | -4.7
O=C(c1ccccc1F)N1C[C@@H]2O[C@H](CNS(=O)(=O)c3ccccc3)CC[C@@H]21 | -37.3 | -3.8 | . | . | . | .
CO[C@H]1CN(C)C(=O)c2cc(NC(C)=O)ccc2OC[C@@H](C)NC[C@@H]1C | -0.8 | -0.2 | . | 19.2* | -12.4 | .
C[C@]12CC[C@H]3C(=CCc4cc(O)ccc43)[C@@H]1CCC2=O | -3.5 | 0.8 | 33.3* | 1.8 | -5.7 | 3.4
C[C@H](CO)N1C[C@H](C)[C@@H](CN(C)S(=O)(=O)c2cn(C)cn2)Oc2ccc(NC(=O)c3ccncc3)cc2CC1=O | 18.6 | 64.6* | . | -1.4 | 7.1 | .
COc1cccc(-c2ccc(C3[C@@H]4CN(C(=O)Cc5ccccc5)C[C@H]3N4)cc2)c1 (stereo partly specified) | 31.6 | . | . | . | . | 4.4
OC1CCCN(Cc2ccc3ccc4cccc5ccc2c3c45)C1 (stereo unspecified) | . | . | -3.0 | -3.5 | 91.3* | .
CN1C(=O)c2cc(NC(=O)C3CC3)ccc2OC[C@@H]2O[C@H](CC(=O)NCc3cccc(F)c3)CC[C@@H]21 | . | . | . | -3.5 | 3.5 | -0.8
O=C(C[C@H]1C[C@@H]2c3cc(NC(=O)c4cccnc4)ccc3O[C@@H]2[C@@H](CO)O1)NCC(F)(F)F | -4.7 | 0.8 | . | 0.7 | -3.5 | .
CCOc1ccc(NC(=O)c2cc(S(=O)(=O)N3CCOCC3)cs2)cc1 | -2.2 | 11.0 | -3.6 | 1.3 | -9.8 | .
N#Cc1cccc2c1-c1ccccc1/C2=N/NC(N)=O | . | . | 1.0 | -1.8 | 84.7* | .
CN(C)C(=O)C[C@@H]1C=C[C@H](NC(=O)Nc2cccc(F)c2)[C@@H](CO)O1 | 97.4* | 0.4 | . | 7.5 | -15.6 | -26.3
CO[C@H]1CN(C)C(=O)c2ccc(NC(=O)CC(F)(F)F)cc2OC[C@H](C)N(C(C)=O)C[C@H]1C | -15.7 | 7.8 | . | . | . | -7.3
C=C(C)Cn1c2ccc(NC(=O)NCC)cc2c(=O)n1C | 6.8 | 6.6 | 1.7 | -5.2 | -3.6 | 7.8
C[C@@H]1CN([C@@H](C)CO)C(=O)c2cc(NC(=O)CCCCCC(=O)Nc3ccccc3N)ccc2O[C@H]1CN(C)C(=O)Nc1ccc2c(c1)OCO2 | 119.1* | 2.3 | . | . | . | .
CCc1cc(OCCCCNCc2ccccc2)ccc1Cl | . | . | 54.2* | -8.4 | 12.6 | 4.6
Cc1ccccc1/C=C/C(=O)c1ccc([N+](=O)[O-])o1 | 0.2 | -0.6 | . | . | . | 41.7*
CN(C)CCCNC(=O)C[C@H]1CC[C@@H]2[C@H](COC[C@H](O)CN2CC2CCCC2)O1 | 56.2 | -3.0 | . | -1.7 | 4.0 | -0.1
SMILES | S100A4 MyoIIA | ERp5 inh | PDI inh | PglD DTNB | RAD54 inh | FN deposit inh
COc1cccc(-c2ccc([C@@H]3[C@H]4CN(C(=O)c5ccncc5)CC(=O)N4[C@H]3CO)cc2)c1 | -6.2 | -4.8 | . | . | . | .
CC(=O)C1=C(O)C(=O)N(CCc2c[nH]c3ccccc23)C1c1ccccc1 (stereo unspecified) | -4.0 | -6.6 | 21.2 | . | . | 1.5
COCC(=O)Nc1ccc2c(c1)C(=O)N(C)C[C@H](OC)[C@H](C)CN(C(=O)Cc1cccnc1)[C@H](C)CO2 | 4.7 | -1.7 | . | 2.2 | 3.0 | -9.1
O=C1CCC2c3ccc4ccccc4c3CCN12 (stereo unspecified) | . | . | 3.7 | -3.6 | 3.7 | 30.4*
COC(=O)C[C@H]1CC[C@@H]2[C@@H](COc3ccc(NC(=O)Cc4cccs4)cc3C(=O)N2C)O1 | 0.8 | -3.3 | . | 1.3 | 3.6 | 40.1*
Cc1ccc(CS(=O)Cc2ccc(C(=O)NC3CCCC(C)C3C)o2)cc1 (stereo unspecified) | -10.1 | -0.3 | 10.7 | -0.3 | -9.7 | 30.4*
O=C(c1ccccn1)N1CC(=O)N2[C@H](CO)[C@@H](c3ccc(C#Cc4ccccc4)cc3)[C@@H]2C1 | 16.2 | -8.1 | . | . | . | .
CCN(CC)c1ccc(N=C2C=CC(=O)C=C2NC(C)=O)cc1 | 127.1* | -13.8 | 8.3 | -5.8 | -10.7 | 17.6
C[C@H]1CN([C@@H](C)CO)C(=O)Cc2cc(NC(=O)c3ccncc3)ccc2O[C@H]1CN(C)S(=O)(=O)c1cn(C)cn1 | -8.6 | 74.4* | . | 7.1 | 0.7 | .
O=C(C[C@H]1C[C@@H]2c3cc(NC(=O)C4CCOCC4)ccc3O[C@@H]2[C@@H](CO)O1)NCC(F)(F)F | 5.4 | 1.6 | . | 0.1 | 27.2 | .
O=C(CN1CCOCC1)NCC[C@@H]1CC[C@H](NC(=O)c2ccc3c(c2)OCO3)[C@@H](CO)O1 | 3.7 | -0.2 | . | 0.4 | -3.6 | 9.2
CN(Cc1ccccc1F)c1ccc(S(=O)(=O)N2CCCC2)cn1 | -1.2 | 2.5 | 9.1 | . | . | .
COc1cccc2c1C(=O)c1c(O)c3c(c(O)c1C2=O)CC(O)(C(C)=O)CC3OC1CC(N(C)C)C(O)C(C)O1 (stereo unspecified) | + | -0.7 | -3.0 | . | . | 15.3
C/C=C/c1ccc([C@@H]2[C@@H](CO)N(C(C)=O)C23CN(C(=O)NC2CCCC2)C3)cc1 | -3.7 | -2.8 | . | . | . | -1.6
COc1ccc(-c2nc3ccncc3[nH]2)cc1OC | . | . | 4.2 | -0.1 | -4.4 | 30.1*
Cc1ccc(C(=O)COC(=O)CCC(=O)Nc2ccccc2Cl)cc1[N+](=O)[O-] | . | . | 8.5 | 3.9 | -3.1 | .
O=C(N[C@@H]1C[C@@H]2O[C@@H](CO)CC[C@@H]2O[C@@H]1CCc1ccc(C#Cc2ccccc2)cc1)c1ccccn1 | -6.8 | 7.7 | . | . | . | .
C[C@@H]1CN([C@H](C)CO)C(=O)c2cc(NS(=O)(=O)c3ccc(Cl)cc3)ccc2O[C@@H](C)CCCCO[C@H]1CN(C)S(=O)(=O)c1ccc(F)cc1 | -1.0 | 4.9 | . | 1.0 | -1.9 | 2.6
Cc1cccc(NC(=O)NNC(=O)c2ccc3ccccc3c2)c1 | 2.7 | 0.8 | -3.9 | 2.6 | 7.9 | 1.8
O=C(Nc1ccc(C(F)(F)F)cc1)N[C@H]1C=C[C@@H](CC(=O)N2CCCCC2)O[C@@H]1CO | 127.9* | 0.0 | . | -0.2 | -11.4 | 0.8
COC(=O)[C@@]1(CCS(=O)(=O)c2ccccc2)COC(c2ccc(OCCCO)cc2)=N1 | 3.3 | 0.5 | . | -4.0 | -7.8 | .
Cc1ccc(O)c(-c2cc(-c3cccc(Br)c3)n[nH]2)c1 | 2.6 | 0.1 | 0.1 | -6.4 | 4.9 | 36.8*
COc1ccc(-c2csc(NC(=O)C3CCN(C(=O)c4ccc(F)cc4)CC3)n2)cc1OC | -0.8 | 29.0* | 0.9 | 5.9 | -6.4 | .
